aSyn UTR inh: 5' untranslated region of α-synuclein, MLPCN primary screen | inhibition, % (tested at 7.5 µM) | 300,000 tested, 0.82% active | alpha-synuclein 5'UTR reporter, inhibitor activity | AID 1813; in the data active = inhibition above about 60%;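 also: H4 neuroglioblastoma cells stably carrying SNCA 5'UTR luciferase fusion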
APP 5UTR inh: APP translation inhibition; SH-SY5Y APP 5'UTR-luciferase reporter, luminescence; inhibition, % at 2 µM; 190,000 tested, 0.82% active; AID 1285;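 active = inhibition above a set limit, derived from the sample mean plus 3 SD, cut at about 45% in these data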
TAG inh: reduces triacylglycerol accumulation in H9c2 cells; inhibition, % at 12.5 µM; 230,000 tested, 0.66% active; Nile Red lipid (TAG) fluorescence; cells loaded with 200 µM oleic acid;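 active = pattern-corrected inhibition of lipid staining of at least 50% with the nuclear-stain viability signal not falling by more than 50%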
Jurkat NFkB inh: inhibitors of the PMA/ionomycin-induced NF-kB reporter in Jurkat cells | AID 435003 | PMA/ionomycin-induced NF-kB luciferase reporter, luminescence | inhibition, % at 4 µM | 330,000 tested, 0.53% active; in the data active = inhibition above about 50%
Lipid droplet: hepatic lipid droplet formation modulation; 240,000 tested, 0.4% active; AML12 mouse hepatocytes, oleate lipid droplets, BODIPY imaging; AID 1656; inhibition, % at 6.5 µM;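 active = lipid droplet intensity inhibited by at least 50%, with more than 500 cells counted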
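Assay system: AML12 mouse liver cells | Compound dosing: One dose, 6.5 µM compound | Read-out basis: Droplet intensity reduction, % inhibition | Measured by: Fluorescence imaging, 20x objective, two fields per well | Schedule: Overnight treatment with compound plus oleate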
697 NFkB inh: lowers PMA/ionomycin-induced NF-kB signal in 697 B cells; 697 B-cell NF-kB luciferase reporter, 16 h; inhibition, % at 4 µM; 330,000 tested, 0.33% active; AID 435022; in the data active = inhibition above about 35%
Jurkat NFkB conf: inhibitors of the PMA/ionomycin-induced NF-kB reporter in Jurkat cells, retest; shares compounds with Jurkat NFkB inh; Jurkat NF-kB luciferase, 16 h; inhibition, % at 4 µM; 2,700 tested, 27% active; AID 435020;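 active = inhibition reaching about 45% at 4 µM in either replicate, limit read from the data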
A number is an active result; 0 = inactive; ? = inconclusive; - = no result shown. The list is not random: actives were taken first. Their share in the collection is about 1.9%.

SMILES	aSyn UTR inh	APP 5UTR inh	TAG inh	Jurkat NFkB inh	Lipid droplet	697 NFkB inh	Jurkat NFkB conf
Cc1nc(NC2=NCN(CCCN3CCOCC3)CN2)nc2c(C)cccc12	-	0	0	64	0	0	0
COc1ccc(CCNC(=O)CNC(=O)c2ccccc2Br)cc1OC	0	-	-	0	0	0	-
Cc1ccc(N2C(=O)c3cccc4c(N)ccc(c34)C2=O)c2cccnc12	99.8	-	0	75.2	0	0	0
COc1ccc2c(c1OC)C(=O)N1c3ccccc3C(=O)N(c3ccc(F)cc3)C21 (stereo unspecified)	0	0	-	0	0	0	-
CC(=O)c1ccc(OCC(=O)N2CCCC2c2ccc3c(c2)OCCCO3)cc1 (stereo unspecified)	-	-	0	0	-	0	-
COc1ccc2nc(NC(=O)c3cc(C)oc3C)sc2c1	0	0	0	0	0	0	-
COc1ccc(NC(=O)c2sc(=O)n(Cc3ccc(F)c(Cl)c3)c2C)cc1OC	-	-	0	-	-	-	-
COc1cc(OC)c(/C=C2\C(=O)Nc3ccccc32)c(OC)c1	-	-	-	56	-	0	54
N#CCC(=O)N/N=C\c1cc(Br)ccc1OC/C=C/c1ccccc1	-	-	0	0	0	0	-
COc1ccc(-c2nc3cc([N+](=O)[O-])ccc3o2)cc1	0	0	0	0	0	0	0
COC(=O)CNc1nc(C2CC2)nc2c1nnn2Cc1ccccc1Cl	0	0	-	0	0	0	-
CCOc1ccc2c(c1)OC(c1ccc(C)cc1)(C(F)(F)F)NC2=O (stereo unspecified)	95.8	94.7	-	60.2	0	0	0
O=C1NC(Cc2ccc(O)cc2)c2nc3cc(F)ccc3c(=O)n2-c2cc3ccccc3cc21 (stereo unspecified)	-	-	0	-	-	-	-
CC(=O)Nc1cccc(NC(=O)CSc2nc(=O)n(CCN3CCOCC3)c3c2CCCC3)c1	0	-	0	0	-	0	-
Nc1c(Cl)cnn(-c2ccccc2)c1=O	0	-	0	0	-	0	-
Cc1ccc(Cn2ncc(Cl)c(Cl)c2=O)cc1	0	0	-	0	0	0	-
COc1cc(C(=O)O)nc2ccc([N+](=O)[O-])cc12	0	0	0	0	0	0	-
CN(CC(=O)Nc1ccccc1Br)C(=O)CNC(=O)c1ccco1	0	-	0	0	-	0	-
CCC(=O)Nc1ccc(-c2cc3ccccc3oc2=O)cc1	?	0	0	0	0	0	-
COc1ccc2c(c1OC)C(=O)N1c3ccccc3C(=O)N(c3ccccc3)C21 (stereo unspecified)	0	0	-	54	0	0	0
Cc1cn([C@H]2C[C@H](O)[C@@H](CNCc3ccccc3OCCCN3CCOCC3)O2)c(=O)[nH]c1=O	-	-	0	-	-	-	-
CC1CC(C)CN(C(=O)CN(C)S(=O)(=O)c2ccc3c(c2)c(=O)n(C)c(=O)n3C)C1 (stereo unspecified)	0	-	-	0	0	0	-
O=C(/C=C/Nc1ccc(F)cc1)c1ccc(Br)cc1	0	0	0	0	0	0	0
O=C(Nc1ccc2nsnc2c1)c1ccc2c(c1)OCO2	-	0	-	0	0	0	0
Cn1c(N)c(C(=O)N2CCN(c3ccccc3)CC2)c(=O)n(C)c1=O	-	-	0	-	-	-	-
SMILES	aSyn UTR inh	APP 5UTR inh	TAG inh	Jurkat NFkB inh	Lipid droplet	697 NFkB inh	Jurkat NFkB conf
Cc1noc(C)c1C(=O)OCC(=O)NC1CCCCC1C (stereo unspecified)	-	-	0	0	-	0	-
CCOc1cc(S(=O)(=O)NCc2ccc(OC)cc2)c(OCC)cc1-n1cnnn1	0	-	-	56.8	0	0	0
Cc1c(C)c(C)c(C(=O)C2CCN(c3ccc([N+](=O)[O-])cn3)CC2)c(C)c1C	0	-	0	73	0	0	0
COc1ccc(S(=O)(=O)N2c3cc(C)ccc3OCC2C(C)(C)C)cc1 (stereo unspecified)	0	0	0	51	-	0	0
CCN1CCN(C(=O)NCc2ccccc2)CC1	0	-	0	0	0	0	-
CCCSc1nnc(Sc2nnnn2-c2ccccc2)s1	0	94.5	-	86.6	0	0	60.8
Cc1ccc(NC(=O)c2cc3ccccc3o2)nc1	0	-	0	0	-	0	0
COc1ccc2ccccc2c1C(=O)/C=C\c1ccoc1	0	0	-	0	0	0	-
COc1cccc(NC(=O)c2cc3ccccc3o/c2=N\O)c1	0	-	-	0	0	0	0
CC(C)CC(=O)Nc1ccc2nn(-c3ccccc3)nc2c1	0	0	-	0	0	0	0
CCCCC(=NCCc1c(C)[nH]c2ccccc12)C1=C(O)CC(c2ccccc2)CC1=O (stereo unspecified)	0	0	0	0	0	0	-
Cc1cccc(-n2ccnc2SCC(=O)N2CCCc3ccccc32)c1C	0	0	0	0	0	0	-
CN1C(=O)N(CC(=O)N2CCN(S(=O)(=O)c3ccc4c(c3)CCC4)CC2)C(=O)C12CCCCC2	-	-	0	0	-	0	-
Cc1ccc(C(=O)N2CCN(CCNC(=O)C(=O)NC(C)C)CC2)cc1	0	0	-	0	0	0	-
